Consider 11 compounds from ChEMBL document CHEMBL3046420, “A new antifungal and cytotoxic C-methylated flavone glycoside from Picea neoveitchii” (2012).

Holding throughout (type): functional
Assay [1] can be described thus: Cytotoxicity against Spodoptera litura cells assessed as growth inhibition at 20 mg/L after 24 hr by MTT assay relative to control. The conditions noted are these: read-out: GI. The method, boiled down:
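SL cells were grown in Grace's insect medium with 9% newborn calf serum at 27.5 °C and used in log phase. Cells were seeded in 96-well plates for 24 h, then exposed for 24 h to compound (DMSO stock diluted in medium); controls got 0.5% DMSO. MTT (0.5 mg/mL) was added for 4 h, formazan dissolved in DMSO, and A570 read. Three separate experiments.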

In the next assay the test system is Thielaviopsis paradoxa. In words: Antifungal activity against Ceratocystis paradoxa assessed as mycelial growth inhibition at 100 ug/disc after 2 to 4 days by disk diffusion method relative to control. The conditions noted are these: for zone of inhibition at 100 µg/disc: read-out: DIZ; for inhibition of growth at 100 µg/disc: read-out: GI. The method in brief: (§1)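 Disc diffusion on PDA in 90 mm Petri plates. Sterile 5 mm filter paper discs were loaded with 10 µL of a 10 mg/mL MeOH solution, air-dried and set at the plate centre. Four 5 mm fungal plugs were placed inverted 20 mm from the disc. Plates were incubated at 29 °C for 2–4 days, until growth in the MeOH blank reached the centre. The inhibitory zone was measured in mm and expressed as % of the carbendazim zone. Triplicate.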

Another assay deals with Alternaria mali. In words: Antifungal activity against Alternaria mali assessed as mycelial growth inhibition at 100 ug/disk after 2 to 4 days by disk diffusion method relative to control. The conditions noted are these: for zone of inhibition at 100 µg/disc: read-out: DIZ; for inhibition of growth at 100 µg/disc: read-out: GI. The method in brief: as §1
A further assay has as its system Athelia rolfsii. The experiment in a line: Antifungal activity against Athelia rolfsii assessed as mycelial growth inhibition at 100 ug/disk after 2 to 4 days by disk diffusion method relative to control. The conditions noted are these: Agroathelia rolfsii; for zone of inhibition at 100 µg/disc: read-out: DIZ; for inhibition of growth at 100 µg/disc: read-out: GI. The method, boiled down: as §1

Another assay concerns Pyricularia grisea. In words: Antifungal activity against Magnaporthe grisea assessed as mycelial growth inhibition at 100 ug/disk after 2 to 4 days by disk diffusion method relative to control. The conditions noted are these: for zone of inhibition at 100 µg/disc: read-out: DIZ; for inhibition of growth at 100 µg/disc: read-out: GI. The method in brief: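 Modified disc diffusion on PDA in 90 mm plates. Each 5 mm filter disc was loaded with 10 µL of a 10 mg/mL MeOH solution, air-dried and placed at the plate centre. Four 5 mm fungal plugs were set 20 mm from the disc. MeOH discs served as blank and carbendazim as positive control. Plates were incubated at 29 °C for 2–4 days. Inhibition zone (mm) was expressed as % of the carbendazim zone. Triplicate.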

`O=c1c(O[C@@H]2O[C@H](CO)[C@@H](O)[C@H](O)[C@H]2O)c(-c2ccc(O[C@@H]3O[C@H](CO)[C@@H](O)[C@H](O)[C@H]3O)cc2)oc2cc(O)cc(O)c12`: in assay [1], the inhibition of growth at 20 µg/mL turned out to be 23.1%. For the same compound, the zone of inhibition at 100 µg/disc in the assay with Thielaviopsis paradoxa came to 0 mm; with Alternaria mali, 2.4 mm; with Athelia rolfsii it was 3.7 mm; in the assay with Pyricularia grisea, 0 mm. Further, the inhibition of growth at 100 µg/disc with Thielaviopsis paradoxa worked out at 0%; with Alternaria mali, 24.2%; in the assay on Athelia rolfsii, 31.9%; in the assay on Pyricularia grisea it was 0%.

In the case of `COc1c(-c2ccc(O)cc2)oc2c(O[C@@H]3O[C@H](CO)[C@@H](O)[C@H](O)[C@H]3O)c(O)c(C)c(O)c2c1=O`, the inhibition of growth at 20 µg/mL in assay [1] worked out at 62.5%. Moreover, the zone of inhibition at 100 µg/disc in the assay with Thielaviopsis paradoxa worked out at 6.2 mm; in the assay with Alternaria mali, 7.2 mm; in the assay on Athelia rolfsii, 9.4 mm; with Pyricularia grisea, 7.6 mm. Further, the inhibition of growth at 100 µg/disc with Thielaviopsis paradoxa stood at 24.1%; in the assay on Alternaria mali, 72.7%; in the assay with Athelia rolfsii it was 81%; with Pyricularia grisea, 40.9%.

With `COc1c(-c2ccc(O[C@@H]3O[C@H](CO)[C@@H](O)[C@H](O)[C@H]3O)cc2)oc2c(O[C@@H]3O[C@H](CO)[C@@H](O)[C@H](O)[C@H]3O)c(O)c(C)c(O)c2c1=O`, the inhibition of growth at 20 µg/mL in assay [1] turned out to be 64.4%. The zone of inhibition at 100 µg/disc in the assay with Thielaviopsis paradoxa was 0 mm; in the assay on Alternaria mali, 4.3 mm; in the assay on Athelia rolfsii it was 4.8 mm; in the assay on Pyricularia grisea, 5.7 mm. Also, the inhibition of growth at 100 µg/disc in the assay with Thielaviopsis paradoxa worked out at 0%; in the assay with Alternaria mali, 43.4%; with Athelia rolfsii, 41.4%; in the assay on Pyricularia grisea, 30.6%.

In the case of `O=c1cc(-c2ccc(O)cc2)oc2cc(O[C@@H]3O[C@H](CO)[C@@H](O)[C@H](O)[C@H]3O)cc(O)c12` [APIGETRIN], in assay [1], the inhibition of growth at 20 µg/mL was determined as 7.8%. Further, the zone of inhibition at 100 µg/disc stood at 0 mm in the assay with Thielaviopsis paradoxa, 5.8 mm in the assay on Alternaria mali, 4.8 mm with Athelia rolfsii and 3.3 mm in the assay on Pyricularia grisea. The inhibition of growth at 100 µg/disc is 0% in the assay with Thielaviopsis paradoxa, 58.6% in the assay with Alternaria mali, 41.4% in the assay on Athelia rolfsii and 17.7% with Pyricularia grisea.

On to `COC(=O)Nc1nc2ccccc2[nH]1` [CARBENDAZIM], for which the zone of inhibition at 100 µg/disc in the assay with Thielaviopsis paradoxa came to 25.7 mm; in the assay with Alternaria mali, 9.9 mm; with Athelia rolfsii it was 11.6 mm; in the assay on Pyricularia grisea it was 18.6 mm. In addition, the inhibition of growth at 100 µg/disc in the assay on Thielaviopsis paradoxa, in the assay with Alternaria mali, in the assay with Athelia rolfsii and in the assay on Pyricularia grisea was 100% throughout.

Take `COc1cc(CCCO)ccc1O[C@@H]1O[C@H](CO)[C@@H](O)[C@H](O)[C@H]1O` [DIHYDROCONIFERIN]: the inhibition of growth at 20 µg/mL in assay [1] is 4%. Also, the zone of inhibition at 100 µg/disc in the assay with Thielaviopsis paradoxa is 0 mm; in the assay on Alternaria mali, 3.1 mm; in the assay on Athelia rolfsii, 0 mm; in the assay with Pyricularia grisea, 8.6 mm. The inhibition of growth at 100 µg/disc in the assay with Thielaviopsis paradoxa worked out at 0%; with Alternaria mali, 31.3%; in the assay with Athelia rolfsii it was 0%; in the assay on Pyricularia grisea it was 46.2%.

As for `C[C@@H]1O[C@@H](OC[C@H]2O[C@@H](OC(=O)/C=C/c3ccccc3)[C@H](O)[C@@H](O)[C@@H]2O)[C@H](O)[C@H](O)[C@H]1O` [GLEDITSCHIASIDE A], the inhibition of growth at 20 µg/mL in assay [1] came out at 62.2%. Besides, the zone of inhibition at 100 µg/disc in the assay with Thielaviopsis paradoxa, with Alternaria mali, with Athelia rolfsii and in the assay with Pyricularia grisea was 0 mm each time. In addition, the inhibition of growth at 100 µg/disc in the assay on Thielaviopsis paradoxa, in the assay with Alternaria mali, in the assay on Athelia rolfsii and in the assay on Pyricularia grisea was 0% in each case.

As to `COc1cc([C@H]2Oc3c(O)cc(CCCO)cc3[C@@H]2CO)ccc1O[C@@H]1O[C@@H](C)[C@H](O)[C@@H](O)[C@H]1O` [MASSONIANOSIDE B], in assay [1], the inhibition of growth at 20 µg/mL was 17.9%. Further, the zone of inhibition at 100 µg/disc was 5.6 mm with Thielaviopsis paradoxa, 8.8 mm in the assay on Alternaria mali, 0 mm with Athelia rolfsii and 7 mm in the assay with Pyricularia grisea. The inhibition of growth at 100 µg/disc in the assay on Thielaviopsis paradoxa is 21.8%; in the assay with Alternaria mali, 88.9%; in the assay with Athelia rolfsii, 0%; in the assay on Pyricularia grisea, 37.6%.

On to `C=C(C)[C@H]1Cc2c(ccc3c2O[C@@H]2COc4cc(OC)c(OC)cc4[C@@H]2C3=O)O1` [ROTENONE], for which, in assay [1], the inhibition of growth at 20 µg/mL turned out to be 74.4%.

For the compound `O=c1ccc2ccc(O[C@@H]3O[C@H](CO)[C@@H](O)[C@H](O)[C@H]3O)cc2o1` [SKIMMIN], the inhibition of growth at 20 µg/mL in assay [1] was determined as 15.3%. For the same compound, the zone of inhibition at 100 µg/disc turned out to be 1.5 mm in the assay with Thielaviopsis paradoxa, 0 mm in the assay on Alternaria mali, 2.8 mm in the assay on Athelia rolfsii and 0 mm with Pyricularia grisea. The inhibition of growth at 100 µg/disc in the assay on Thielaviopsis paradoxa came out at 5.8%; with Alternaria mali it was 0%; with Athelia rolfsii, 24.1%; in the assay on Pyricularia grisea it was 0%.

Take `O=C(/C=C/c1ccc(O)cc1)OC[C@H]1O[C@@H](Oc2c(-c3ccc(O)cc3)oc3cc(O)cc(O)c3c2=O)[C@H](O)[C@@H](O)[C@@H]1O` [TILIROSIDE]: in assay [1], the inhibition of growth at 20 µg/mL was determined as 65%. Besides, the zone of inhibition at 100 µg/disc in the assay with Thielaviopsis paradoxa was 7.1 mm; in the assay on Alternaria mali, 5.5 mm; with Athelia rolfsii, 2.6 mm; in the assay on Pyricularia grisea, 0 mm. Besides, the inhibition of growth at 100 µg/disc with Thielaviopsis paradoxa worked out at 27.6%; with Alternaria mali it was 55.6%; in the assay on Athelia rolfsii, 22.4%; in the assay with Pyricularia grisea it was 0%.
